Assay results reported in article PMC11959935 (Acta Pharmaceutica Sinica. B, 2025).

How the values were obtained:
epileptic focus = experiment: Pilot clinical PET imaging in a patient with temporal lobe epilepsy; format: in vivo, human
GL261 glioma allograft = experiment: PET imaging of orthotopic GL261 glioma allograft mouse models; format: in vivo
Summary of the method: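 Mice under isoflurane (1.5%, 0.4 L/min) in a stereotactic frame received mouse GL261 glioma cells (suspension 1 × 10^5 cells/mL) through a drilled hole by Hamilton syringe; controls received PBS. After 10 days, tumours were confirmed by T2-weighted MRI and [18F]FET PET (11.1 MBq), then the radiotracer was given i.v. T/N ratio was lesion SUV over contralateral normal brain.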

SMILES	SUVmean in epileptic focus (epileptic focus)	T/N ratio (GL261 glioma allograft)
CCOC(=O)c1ncn2c1CN(C)C(=O)c1cc([18F])ccc1-2 [[^18F]FMZ]	0.54 ± 0.28	
N[C@@H](Cc1ccc(OCC[18F])cc1)C(=O)O [[^18F]FET, ^18F-fluoro-ethyl-tyrosine]		1.17 ± 0.02
